# Screening data deposited in PubChem by several laboratories.
# TLR9-MyD88 inh: inhibitors of TLR9-MyD88 association in cells, primary screen, cell-based, CHO, BLA complementation, fluorescence; CCF4 FRET ratio; AID 504734, 2011; inhibition, % at 4.98 µM; 340,000 tested, 0.21% active; Toll-like receptor 9 (Homo sapiens) + Myeloid differentiation primary response protein …;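 active means inhibition above the mean over all tested compounds plus 3 SD, cut at about 21% in these data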
# TLR4 MyD88 comp: inhibitors of TLR4-MyD88 association in cells, primary screen, cell-based, HeLa CL3-4, BLA complementation, FRET ratio. Toll-like receptor 4 (Homo sapiens) + Myeloid differentiation primary response protein …. HeLa CL3-4 TLR4/MyD88 BLA complementation. inhibition, % at 8.4 µM. 200,000 tested, 0.18% active. AID 861, 2007; in the data active means inhibition above about 25%
# NOD2 RIPK2 PPI: NOD2-RIPK2 binding disruptors in cells, primary screen, fluorescence, CHO cells, BLA complementation | Receptor-interacting serine/threonine-protein kinase 2 (Homo sapiens), O43353 | CCF4 ratio | inhibition, % at 4.98 µM | 360,000 tested, 0.38% active | AID 624267, 2012; in the data active means inhibition above about 21%
# Beta2AR agonist: beta2AR agonists driving receptor internalization, primary screen, cell-based, FAP fluorogen, flow cytometry. Beta-2 adrenergic receptor (Homo sapiens), P07550. Am2.2-beta2AR cells. response, % (test concentration not listed). 340,000 tested, 0.43% active;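 active means response above a set limit, near 3 SD of response in nonfluorescent compounds, cut at about 42% in these data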
# Dynein transport: inhibitors of GR-EGFP nuclear translocation, primary screen, dynein cargo transport inhibitor project, imaging, high-content, 3617.4 mouse cells; AID 1381, 2008; 220,000 tested, 0.47% active; z-score, hits read low; test concentration mostly 20 µM; stimulated with dexamethasone, 1 µM; active compounds read low;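 active means plate z-score of nuclear minus cytoplasmic receptor signal below a set negative limit, without overly bright fluorescence or cell loss, cut at about -3.5 in these data, passing the limit was not always enough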;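 further: z-score of nuclear minus cytoplasmic ring GR-EGFP intensity difference per well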
#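 Buffer or medium: tetracycline-free induction medium containing charcoal-stripped FBS / Reagent: dexamethasone agonist, 1.0 µM final, for 30 min / Technique: automated 10x imaging of fixed Hoechst-stained cells / Times: induction 48 h, compound 1 h, agonist 30 min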
# ABHD5 PLIN5 PPI: ABHD5-PLIN5 interaction inhibitors, primary screen, cell lysate, split luciferase complementation, luminescence; inhibition, % at 4 µM; Perilipin-5 (Homo sapiens) + 1-acylglycerol-3-phosphate O-acyltransferase ABHD5 (Homo …; Split G. princeps luciferase complementation, 4 h; 360,000 tested, 0.78% active;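 active means inhibition above the mean inhibition across every tested compound plus 3 SD, cut at about 22% in these data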
# ABHD5-PLIN5 conf: ABHD5-PLIN5 interaction inhibitors, confirmation, biochemical, luminescence | shares compounds with ABHD5 PLIN5 PPI | inhibition, % at 4 µM | 2,200 tested, 67% active | AID 651612, 2012; in the data active means inhibition above about 23%
# HNF4 split-luc: HNF4 dimerization inhibitors, counter-screen for ABHD5-PLIN5 interaction inhibitor project, biochemical, split-luciferase complementation, luminescence; shares compounds with ABHD5 PLIN5 PPI; inhibition, % at 4 µM; 2,200 tested, 77% active; AID 651674, 2012;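 active means mean inhibition across replicate wells exceeding the computed hit threshold, cut at about 13% in these data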;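 further: light from luciferase halves that rejoin when HNF4 fusion proteins dimerize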
# Hits are given with their value; . = inactive; / = no result shown. The list is not random: actives were taken first. Their share in the collection is about 1.6%.
SMILES,TLR9-MyD88 inh,TLR4 MyD88 comp,NOD2 RIPK2 PPI,Beta2AR agonist,Dynein transport,ABHD5 PLIN5 PPI,ABHD5-PLIN5 conf,HNF4 split-luc
Cc1ccc(C2=NN(C(=O)CCl)C(c3ccco3)C2)o1 (configuration not stated),.,/,.,.,/,.,/,/
COc1ccc(Nc2nc3cc(-c4ccccc4C)sc3c(=O)n2C)cc1OC,/,/,.,/,/,.,/,/
CCN(CC)CCOc1ccc(C=NNc2nc3c([nH]2)c(=O)n(C)c(=O)n3C)cc1,.,/,.,.,/,.,/,/
Cc1nn(Cc2ccc(Cl)cc2)c(C)c1NC(=O)CSc1nc2c(c(C(F)(F)F)n1)CCc1ccccc1-2,.,.,.,.,.,.,/,/
CCCS(=O)(=O)NC(=O)C1(C)CCN(C(=O)c2c(F)cccc2F)C1 (configuration not stated),/,/,.,/,/,.,/,/
CCOC(=O)COc1ccc(Br)cc1/C=C\c1[nH]c(=O)[nH]c(=O)c1[N+](=O)[O-],.,.,.,.,.,64,85,94
COC(=O)C1CCN(c2cc(=O)n(-c3ccc(OC)cc3)c(=O)[nH]2)CC1,.,.,.,.,.,24.3,.,.
Cc1ccc(N/C=C(\C2OC(=O)c3ccccc32)[N+](=O)[O-])c(C)c1 (configuration not stated),/,.,.,.,.,54,.,34
Cc1nnc(SCC(=O)Nc2sc3c(c2C(N)=O)CCC(C)C3)[nH]c1=O (configuration not stated),.,/,.,.,/,.,/,/
CC(c1nc2ccccc2[nH]1)n1c(=O)c(-c2ccco2)nc2ccccc21 (configuration not stated),/,/,.,/,/,52,41,.
Cn1nnc(NC(=S)NC(=O)/C=C/c2ccco2)n1,.,/,.,.,.,24,.,.
Cc1cc(NC(=O)CCC(=O)N(CC(=O)NCC2CCCO2)c2cccc(F)c2)no1 (configuration not stated),.,/,.,.,/,.,/,/
Cc1c(C(=O)NCc2ccccc2C(F)(F)F)sc(=O)n1Cc1ccc(S(=O)(=O)N(C)C)cc1,/,/,.,/,/,.,/,/
CC(C)(C)NC(=O)C(c1ccc(-c2ccccc2)cc1)n1c(=O)c(-c2ccco2)nc2ccccc21 (configuration not stated),/,/,.,/,/,72.9,93.8,28.2
Cc1ccc(-n2c(=O)cc(N3CCN(C(=O)c4ccco4)CC3)[nH]c2=O)cc1,.,.,.,.,.,36.5,.,.
CCN(CC(=O)Nc1c(F)cccc1F)C(=O)CSCC(=O)Nc1ccc(OC)cc1,.,/,.,.,/,26,.,.
CN(C)c1ccc(/C=C/c2cc[n+]([O-])cc2)cc1,/,.,/,/,.,/,/,/
FC(F)(F)c1ccccc1Cc1c(-c2ccco2)nc2ccc(Cl)cn12,/,/,.,/,/,34,46,63
COc1ccc(S(=O)(=O)N(C(C)=O)c2ccc3oc(=O)sc3c2)cc1,.,.,.,.,.,28.7,.,16.4
CC(C)Nc1ncnc2c1ncn2[C@H]1CN(Cc2ccccc2)C[C@@H](CO)O1,/,/,.,/,/,.,/,/
CN(C)CCN1CCN(C(c2cc3ccccc3o2)c2nnnn2C(C)(C)C)CC1 (configuration not stated),/,/,.,/,/,.,/,/
CCC(=O)Nc1cccc(C(=O)/C=C/c2cc(Br)ccc2OC)c1,.,.,.,.,.,51,92,79
Cc1cc(C)nc(SSc2nc(C)cc(C)n2)n1,.,/,.,.,/,.,/,/
CC1CC(C)CN(C(=O)c2ccc(-c3ccc([N+](=O)[O-])cc3)o2)C1 (configuration not stated),.,/,.,.,/,28.2,.,.
O=C(/C=C/c1ccco1)c1ccc(O)cc1,/,.,/,/,.,/,/,/
SMILES,TLR9-MyD88 inh,TLR4 MyD88 comp,NOD2 RIPK2 PPI,Beta2AR agonist,Dynein transport,ABHD5 PLIN5 PPI,ABHD5-PLIN5 conf,HNF4 split-luc
CC(NC(=O)c1ccco1)c1nc(-c2ccccc2)no1 (configuration not stated),.,/,.,.,/,.,/,/
COC(=O)c1cc(=O)n(Cc2ccco2)c(=Nc2ccc(F)cc2)s1,.,.,.,.,-4.6,31,65,44
CCCc1cc(CN2CCOCC2)c(O)c(CN2CCOCC2)c1O,.,/,.,.,/,25.5,63.1,99.5
CN(C)c1ccc(N=Nc2nc3ccccc3n2C)cc1,.,/,.,.,.,34.4,26.5,46.4
O=C(C=Cc1ccco1)c1ccc2ccccc2c1,.,/,.,.,/,36.9,63.6,54.5
CCOC(=O)C1=CCN(S(=O)(=O)c2ccccc2Br)C1c1cccc(C)c1 (configuration not stated),/,/,.,/,/,.,/,/
COc1ccccc1NC(=O)C(C)OC(=O)CCSc1ccc(F)cc1 (configuration not stated),.,/,.,.,/,.,/,/
Oc1c(CN2CCOCC2)cc(CN2CCOCC2)c(O)c1O,.,/,.,.,/,.,/,/
CC1CCN(C(=O)c2ccc(S(=O)(=O)NCc3ccco3)cc2)CC1,.,/,.,.,/,24.0,.,.
Cc1ccc2nc(-c3ccco3)c(CC3CCCCC3)n2c1,/,/,.,/,/,35,.,22
CC1=NN(c2ccccc2)C(=O)/C1=C\C=C1/N(C)c2ccccc2C1(C)C,.,.,.,.,.,26,.,23
O=C(NCc1ccccc1)C(c1ccc(-c2ccccc2)cc1)n1c(=O)c(-c2ccco2)nc2ccccc21 (configuration not stated),/,/,.,/,/,87,75,14
